Measured values as given in ChEMBL document CHEMBL3286393 (J Med Chem, 2014).
Activity calls are given as the source filed them. The rule behind the calls is not given here.

Legend:
[1] = target: T1, Prostaglandin G/H synthase 1 (Ovis aries) (UniProt P05979); experiment: Inhibition of purified ovine COX-1 assessed as residual activity by measuring formation of 12-HHT from arachidonic acid preincubated at 10 uM for 5 mins before substrate addition measured after 5 mins by HPLC analysis relative to control; values are per cent of control
T1 sequence (whole entry): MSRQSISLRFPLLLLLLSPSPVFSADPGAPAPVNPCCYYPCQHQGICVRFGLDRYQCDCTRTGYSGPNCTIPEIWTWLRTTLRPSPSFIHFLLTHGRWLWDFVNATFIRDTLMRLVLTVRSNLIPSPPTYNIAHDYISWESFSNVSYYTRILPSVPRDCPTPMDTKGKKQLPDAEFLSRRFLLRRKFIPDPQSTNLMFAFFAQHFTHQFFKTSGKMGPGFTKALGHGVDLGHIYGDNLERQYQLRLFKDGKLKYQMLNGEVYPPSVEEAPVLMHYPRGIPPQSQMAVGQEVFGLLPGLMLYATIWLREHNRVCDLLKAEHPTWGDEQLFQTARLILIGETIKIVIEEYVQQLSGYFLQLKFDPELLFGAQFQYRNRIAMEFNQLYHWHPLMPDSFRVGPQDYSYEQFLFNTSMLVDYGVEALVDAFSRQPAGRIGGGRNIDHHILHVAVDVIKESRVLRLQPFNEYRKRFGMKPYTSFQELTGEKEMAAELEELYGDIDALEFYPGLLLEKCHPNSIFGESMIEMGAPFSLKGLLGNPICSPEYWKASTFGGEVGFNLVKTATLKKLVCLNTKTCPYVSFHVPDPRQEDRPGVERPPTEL

[2] = tested on: Radical scavenging activity; experiment: Antioxidant activity assessed as DPPH free radical scavenging activity at 10 uM after 30 mins […] by spectrophotometric analysis; assay type: functional
[3] = Aqueous stability of the compound in at 2 uM in 10 mM aqueous ammonium bicarbonate at pH 7.9 assessed as formation of trans-6-(4'-hydroxy-3'-methoxyphenyl)-2,4-dioxo-5-hexenal measured as residual amount of compound by reversed phase liquid chromatography-coupled mass spectrometry; assay type: physicochemical; settings: buffer, pH 7.9, 2 µM
Outline: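 Compounds at 2 μM in 10 mM aqueous ammonium bicarbonate pH 7.9, incubated 30 min at 37 °C. Analysed by UPLC-MS on a C18 column, gradient acetonitrile/water with 0.07% formic acid, at 0.7 mL/min. Residual amount given as % of control; three to four independent experiments.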

[4] = target: T2, Polyunsaturated fatty acid lipoxygenase ALOX12 (Homo sapiens) (UniProt P18054); experiment: Inhibition of 12-LO in human neutrophils assessed as residual activity relative to control; settings: values are per cent of control
T2 sequence (whole entry): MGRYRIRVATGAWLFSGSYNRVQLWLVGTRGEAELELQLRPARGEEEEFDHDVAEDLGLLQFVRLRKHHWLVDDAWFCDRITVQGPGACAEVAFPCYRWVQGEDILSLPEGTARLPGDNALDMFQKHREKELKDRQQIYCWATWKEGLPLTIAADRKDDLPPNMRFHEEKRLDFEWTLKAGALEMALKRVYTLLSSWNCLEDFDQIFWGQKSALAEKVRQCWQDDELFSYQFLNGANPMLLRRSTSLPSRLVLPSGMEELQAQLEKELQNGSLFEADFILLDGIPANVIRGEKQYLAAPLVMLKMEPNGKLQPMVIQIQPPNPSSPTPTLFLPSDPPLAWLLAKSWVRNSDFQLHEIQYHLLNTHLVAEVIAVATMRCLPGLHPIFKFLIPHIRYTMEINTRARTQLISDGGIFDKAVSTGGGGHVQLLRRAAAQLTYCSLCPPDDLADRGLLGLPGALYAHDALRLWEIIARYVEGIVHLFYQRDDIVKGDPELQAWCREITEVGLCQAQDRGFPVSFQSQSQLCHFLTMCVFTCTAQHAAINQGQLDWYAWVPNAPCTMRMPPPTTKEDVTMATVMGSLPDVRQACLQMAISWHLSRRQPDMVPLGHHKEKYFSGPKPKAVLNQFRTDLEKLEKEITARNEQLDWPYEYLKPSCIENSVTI

[5] = target: T3, Prostaglandin E synthase (Homo sapiens, UniProt O14684); experiment: Inhibition of mPGES1-mediated PGE2 production in microsomes of IL-1beta stimulated human A549 cells preincubated for 15 mins by RP-HPLC analysis; assay type: cell-based
T3 sequence (O14684 whole entry): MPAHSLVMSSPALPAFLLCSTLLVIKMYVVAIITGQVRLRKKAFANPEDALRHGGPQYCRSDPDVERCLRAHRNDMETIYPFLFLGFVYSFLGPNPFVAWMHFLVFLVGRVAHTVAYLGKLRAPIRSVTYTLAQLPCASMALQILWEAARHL
Outline: (§1)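 mPGES-1 source: microsomes of A549 cells treated 48 h with IL-1β 2 ng/mL, at 25−50 μg protein/mL in 0.1 M potassium phosphate pH 7.4 with 2.5 mM glutathione. Compound preincubation 15 min at 4 °C; PGH2 (20 μM final) for 1 min; FeCl2/citric acid stop with 11β-PGE2 internal standard. PGE2 by RP-HPLC.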

[6] = tested on: PBMC; experiment: Cytotoxicity against human PBMCs assessed as cell viability after 24 hrs by MTT assay; assay type: cell-based
Outline: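 Human PBMC (2 × 10⁵/well), 24 h exposure. MTT then 4 h at 37 °C in darkness. Formazan solubilized with 10% SDS in 20 mM HCl; absorbance 550 nm. Viability relative to untreated cells; IC50 derived.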

[7] = target: T4, Prostaglandin G/H synthase 1 (Homo sapiens, UniProt P23219); experiment: Inhibition of COX1-mediated PGE2 production in human platelets assessed as residual activity by measuring formation of 12-HHT from arachidonic acid preincubated at 10 uM for 5 mins measured after 5 mins by RP-HPLC analysis relative to control
Outline: (§2)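 Washed human platelets, 10⁸/mL in PBS pH 7.4 with 1 mM CaCl2: 5 min compound preincubation at room temperature, then 1 min at 37 °C. Arachidonic acid 5 μM added; 5 min at 37 °C. 12-HHT extracted and measured by RP-HPLC.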

[8] = tested on: LNCaP; experiment: Cytotoxicity against human LNCAP cells assessed as cell viability after 24 hrs by MTT assay; assay type: cell-based
Outline: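 LNCaP seeded at 10⁴ cells/well and exposed 24 h. MTT added, then 4 h at 37 °C, 5% CO2, dark. Medium removed and formazan dissolved in DMSO; absorbance at 570 nm.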

[9] = target: T5, Polyunsaturated fatty acid 5-lipoxygenase (Homo sapiens, UniProt P09917); experiment: Inhibition of human recombinant 5-LO expressed in Escherichia coli Bl21 (DE3) using arachidonic acid as substrate preincubated for 10 mins measured after 10 mins by RP-HPLC analysis
T5 sequence (P09917 whole entry): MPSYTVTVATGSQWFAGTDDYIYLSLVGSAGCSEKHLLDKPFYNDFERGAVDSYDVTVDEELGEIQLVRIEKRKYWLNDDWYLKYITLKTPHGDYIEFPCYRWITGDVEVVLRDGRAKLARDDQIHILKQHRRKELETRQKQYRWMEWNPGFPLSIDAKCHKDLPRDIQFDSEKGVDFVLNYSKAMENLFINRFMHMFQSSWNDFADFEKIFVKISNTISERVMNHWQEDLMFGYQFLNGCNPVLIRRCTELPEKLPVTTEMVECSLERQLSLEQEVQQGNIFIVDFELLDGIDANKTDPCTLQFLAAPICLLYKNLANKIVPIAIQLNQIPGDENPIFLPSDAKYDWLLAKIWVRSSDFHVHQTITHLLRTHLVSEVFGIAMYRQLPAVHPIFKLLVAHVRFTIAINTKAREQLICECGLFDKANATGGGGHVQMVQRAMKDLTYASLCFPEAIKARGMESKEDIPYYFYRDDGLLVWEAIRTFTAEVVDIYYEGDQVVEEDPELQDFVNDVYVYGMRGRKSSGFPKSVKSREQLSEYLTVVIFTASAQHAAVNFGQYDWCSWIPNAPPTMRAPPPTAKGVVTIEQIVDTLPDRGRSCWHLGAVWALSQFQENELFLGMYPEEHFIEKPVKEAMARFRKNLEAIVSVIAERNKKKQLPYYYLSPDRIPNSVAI
Outline: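 5-LO expressed from pT3-5LO in E. coli BL21(DE3), semi-purified on ATP-agarose, diluted in PBS with 1 mM EDTA and 1 mM ATP. Preincubated with compound 10 min at 4 °C, then 30 s at 37 °C. Started with 2 mM CaCl2 plus 20 μM arachidonic acid; 10 min at 37 °C; ice-cold methanol stop. Three to four experiments.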

[10] = target: T5, Polyunsaturated fatty acid 5-lipoxygenase; experiment: Inhibition of 5-LO in human neutrophils using arachidonic acid as substrate preincubated for 15 mins measured after 10 mins by HPLC analysis
Outline: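 Fresh human neutrophils, 1 × 10⁷/mL in PBS pH 7.4 with 1 mM CaCl2 and 1 mg/mL glucose, preincubated 15 min at 37 °C. LTB4, its all-trans isomers and 5-H(P)ETE by HPLC.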

[11] = target: T6, Prostaglandin E synthase (Homo sapiens) (UniProt O14684); experiment: Inhibition of mPGES1-mediated PGE2 production in microsomes of IL-1beta stimulated human A549 cells assessed as residual activity preincubated at 10 uM for 15 mins by RP-HPLC analysis relative to control; assay type: cell-based
T6 sequence (whole entry): T3 sequence (O14684 whole entry)
Outline: as §1

[12] = target: T1, Prostaglandin G/H synthase 1 (Ovis aries); experiment: Inhibition of purified ovine COX-1 assessed as residual activity by measuring formation of 12-HHT from arachidonic acid preincubated at 10 uM for 5 mins before substrate addition measured after 5 mins by HPLC analysis relative to control
Outline: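 Purified ovine COX-1 (50 units) in 100 mM Tris pH 8 with 5 mM glutathione, 5 μM hemoglobin and 100 μM EDTA. Preincubated 5 min at 4 °C then 1 min at 37 °C. 5 μM arachidonic acid added; 12-HHT extracted after 5 min and measured by HPLC. Residual activity at 10 μM, three independent experiments.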

[13] = target: T4, Prostaglandin G/H synthase 1; experiment: Inhibition of COX1-mediated […] in human platelets assessed as residual activity by measuring formation of 12-HHT from arachidonic acid preincubated at 10 uM for 5 mins measured after 5 mins by RP-HPLC analysis relative to control; values are per cent of control
[14] = tested on: Mus musculus; experiment: Antiinflammatory activity in zymosan-induced peritonitis CD1 mouse model assessed as suppression of neutrophil infiltration at 1 mg/kg, ip administered 30 mins before challenge measured 4 hrs post zymosan challenge relative to control; assay type: functional; settings: route intraperitoneal
Outline: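 Zymosan peritonitis in male CD-1 mice (n = 5−11): ip dose in 2% DMSO/saline 30 min before ip zymosan. Peritoneal lavage with 3 mL cold PBS at 4 h. Exudate cells counted by light microscopy in a Burker chamber after trypan blue staining; % inhibition vs vehicle.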

[15] = tested on: Mus musculus; experiment: Antiinflammatory activity in zymosan-induced peritonitis CD1 mouse model assessed as suppression of LTB4 level at 1 mg/kg, ip administered 30 mins before challenge measured 4 hrs post zymosan challenge relative to control v
[16] = tested on: Mus musculus; experiment: Antiinflammatory activity in zymosan-induced peritonitis CD1 mouse model assessed as suppression of MPO activity at 1 mg/kg, ip administered 30 mins before challenge measured 4 hrs post zymosan challenge relative to control; assay type: functional; settings: route intraperitoneal
Outline: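 In male CD-1 mice (n = 5−11 per group), dose was given ip in 2% DMSO/saline 30 min before ip zymosan (2 mg/mL, 0.5 mL). Lavage 4 h later. Pelleted exudate cells disrupted; supernatant mixed with 0.167 mg/mL o-dianisidine and 0.0005% H2O2 in PBS, read kinetically by absorbance. U/mL from human neutrophil MPO calibration; % inhibition vs vehicle.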

[17] = target: T4, Prostaglandin G/H synthase 1; experiment: Inhibition of COX1-mediated PGE2 production in human platelets assessed as formation of 12-HHT using arachidonic acid as substrate preincubated for 5 mins measured after 5 mins by RP-HPLC analysis
Outline: as §2

[18] = target: T6, Prostaglandin E synthase (Homo sapiens); experiment: Inhibition of mPGES1-mediated PGE2 formation in LPS-stimulated human monocytes preincubated for 15 mins before arachidonic acid substrate addition measured after 30 mins by UPLC-MS/MS analysis; assay type: cell-based
Outline: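 Fresh human monocytes (adherence-isolated, >85% CD14+; 5 × 10⁶/well) primed with LPS 1 μg/mL for 24 h. Washed, 15 min preincubation, then 2.5 μM A23187 plus 20 μM arachidonic acid for 30 min. Eicosanoids extracted and measured by UPLC-MS/MS, normalized to PGB1 as relative intensities. Two to three independent experiments.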

T4 sequence (P23219 whole entry): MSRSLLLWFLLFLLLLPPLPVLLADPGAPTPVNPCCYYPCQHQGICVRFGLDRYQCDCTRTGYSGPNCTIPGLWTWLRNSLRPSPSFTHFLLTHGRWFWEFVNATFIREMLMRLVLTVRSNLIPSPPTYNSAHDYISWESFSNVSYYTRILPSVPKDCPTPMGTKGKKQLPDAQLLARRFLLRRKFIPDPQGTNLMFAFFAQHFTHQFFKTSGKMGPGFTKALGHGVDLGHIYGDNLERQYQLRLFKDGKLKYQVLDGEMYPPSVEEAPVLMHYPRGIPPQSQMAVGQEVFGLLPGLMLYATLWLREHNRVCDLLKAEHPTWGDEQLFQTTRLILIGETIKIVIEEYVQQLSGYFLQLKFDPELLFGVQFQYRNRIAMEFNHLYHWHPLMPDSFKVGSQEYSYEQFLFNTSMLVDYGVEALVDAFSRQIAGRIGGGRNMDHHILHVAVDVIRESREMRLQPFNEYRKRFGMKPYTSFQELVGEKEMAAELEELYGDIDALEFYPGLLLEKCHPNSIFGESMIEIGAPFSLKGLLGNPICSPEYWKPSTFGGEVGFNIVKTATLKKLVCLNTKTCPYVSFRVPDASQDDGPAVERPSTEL

Row | Stability [3] | residual activity [4] [%] | IC50 [9] [µM] | IC50 [10] [µM] | inhibition [12] | Structure (SMILES) | Activity [2] [%] | IC50 [6] [µM] | IC50 [8] [µM] | further results
1 | – | – | – | – | – | COc1ccc2c(c1)c(CC(=O)O)c(C)n2C(=O)c1ccc(Cl)cc1 | – | – | – | residual activity [1]: 25%
2 | 87.4% | 76.4 | 0.4 | 2.9 | – | COc1cc(CCC(=O)CC(=O)CCc2cc(CCC(C)C)c(O)c(OC)c2)cc(CCC(C)C)c1O | 71.9 | > 50 | > 50 | IC50 ([5]; a549): Not Active; residual activity [1]: 82.7%; inhibition [7]: inactive
3 | Unstable | 75.7 | 2.8 | 80.2 | inactive | COc1cc(/C=C/C(=O)CC(=O)/C=C/c2cc(CCC(C)C)c(O)c(OC)c2)cc(CCC(C)C)c1O | 64.3 | – | – | Activity [11]: 71.7%; inhibition [7]: inactive
4 | Unstable | 67.7 | 0.6 | 8.1 | inactive | COc1cc(/C=C/C(=O)/C=C/c2cc(F)c(O)c(OC)c2)cc(F)c1O | 80.5 | > 50 | 25.1 | residual activity [13]: 65.2%; Activity [11]: 58.8%
5 | – | – | – | – | – | CC(C)c1ccc2c(c1)c(SC(C)(C)C)c(CC(C)(C)C(=O)O)n2Cc1ccc(Cl)cc1 | – | – | – | inhibition in vivo at 1 mg/kg [14]: 41%; inhibition in vivo at 1 mg/kg [15]: 63%; inhibition in vivo at 1 mg/kg [16]: 41%
6 | – | – | – | – | – | O=C1O[C@H]([C@@H](O)CO)C(O)=C1O | 20.4 | – | – | –
7 | Unstable | 69.7 | 0.4 | 10 | inactive | COc1cc(/C=C/C(=O)CC(=O)/C=C/c2cc(F)c(O)c(OC)c2)cc(F)c1O | 61.4 | > 50 | > 50 | IC50 ([5]; read-out: IC50): 8.7 µM; IC50 [17]: 7.5 µM
8 | – | – | – | – | – | Clc1ccccc1-c1nc2c3ccccc3c3ccccc3c2[nH]1 | – | – | – | IC50 ([5]; read-out: IC50): 0.02 µM; inhibition [18]: Active
